TDP2 inh = blocks human TDP2 phosphodiesterase activity; inhibition, % at 12.8 µM; recombinant TDP2, T5PNP hydrolysis, p-nitrophenol absorbance 415 nm; 370,000 tested, 0.34% active; O95551;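 active = inhibition above the mean of all tested compounds plus 3 SD, set per campaign, cut at about 25% in these data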;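 note: 0% = DMSO with enzyme and 100% = buffer with substrate but no TDP2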
Target sequence (O95551 whole entry, looked up): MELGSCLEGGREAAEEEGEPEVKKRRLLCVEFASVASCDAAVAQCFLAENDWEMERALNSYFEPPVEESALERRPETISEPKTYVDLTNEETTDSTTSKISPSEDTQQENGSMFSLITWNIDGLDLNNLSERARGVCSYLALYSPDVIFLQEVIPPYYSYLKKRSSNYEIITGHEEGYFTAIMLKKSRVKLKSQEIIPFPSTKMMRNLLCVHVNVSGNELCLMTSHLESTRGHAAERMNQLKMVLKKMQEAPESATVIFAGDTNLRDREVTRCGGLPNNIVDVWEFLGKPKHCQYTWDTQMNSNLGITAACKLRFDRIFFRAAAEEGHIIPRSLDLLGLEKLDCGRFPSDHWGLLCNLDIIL
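Material: recombinant human TDP2; quantity: TDP2 enzyme at 120 nM final; medium: Tris-HCl pH 7.5 with MgCl2; compound: single concentration, 12.8 µM nominal, with 1% DMSO; incubation: 2 h enzyme incubation at 37 °C; signal: epi absorbance; measure: percent inhibition; benchmarks: high control without enzyme, low control DMSO plus TDP2; repeats: singlicate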
CASP6 VEID inh = blocks human caspase-6 cleavage activity | AID 686996 | purified caspase-6, Z-VEID-R110 cleavage fluorescence | 350,000 tested, 0.53% active | P55212 | inhibition, % at 12.5 µM;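 active = mean inhibition across replicates at least about 35%, with every replicate also reaching that limit, limit read from the data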;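 note: 0% = median of neutral control wells and 100% = no fluorescence left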
Target sequence (P55212 24-179 limits assumed): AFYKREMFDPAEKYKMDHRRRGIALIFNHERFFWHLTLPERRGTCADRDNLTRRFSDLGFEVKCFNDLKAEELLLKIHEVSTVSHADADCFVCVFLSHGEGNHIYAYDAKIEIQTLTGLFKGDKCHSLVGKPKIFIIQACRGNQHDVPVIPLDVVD
Target sequence (P55212 194-293 limits assumed): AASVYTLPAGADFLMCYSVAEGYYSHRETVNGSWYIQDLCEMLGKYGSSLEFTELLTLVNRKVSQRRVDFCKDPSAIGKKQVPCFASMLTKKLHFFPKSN
LEDGF integ inh = blocks HIV-1 LEDGF/p75-dependent DNA integration; 370,000 tested, 0.64% active; AID 743269; TR-FRET IN-LEDGF/p75 DNA integration, Eu/Cy5; inhibition, % at 3.7 µM;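 active = inhibition above the screen-wide mean plus 3 SD, cut at about 13% in these data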;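 note: signal is the Cy5 over europium emission ratio at 671 and 618 nm; 0% = plate median of compound wells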
UHRF1 binding = human UHRF1 methylated DNA binding inhibitors; Q96T88; UHRF1 binding to methylated oligo, TR-FRET; inhibition, % at 4.4 µM; 370,000 tested, 0.75% active; in the data active = inhibition above about 21%;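 note: UHRF1 SRA domain binding a hemimethylated CpG hairpin DNA probe; 0% = median of test compound wells and 100% = reference inhibitor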
MBD2 inh = inhibitors of human MBD2 binding to methylated oligonucleotide. Q9UBB5. TR-FRET. inhibition, % at 4.4 µM. 370,000 tested, 0.31% active; in the data active = inhibition above about 13%
NSD2 HMT inh = NSD2 (human) methyltransferase inhibition | O96028 | NSD2 peptide methylation, AlphaScreen, 120 min | inhibition, % at 12.5 µM | 310,000 tested, 0.54% active | AID 743445; in the data active = inhibition above about 50%
AlphaScreen art = AlphaScreen assay artifact in NSD2 counter-screen; 1,500 tested, 9.4% active; shares compounds with NSD2 HMT inh; AlphaScreen artifact counterscreen, preloaded methylated H4 peptide; AC35, µM (titrated, usually from 10 µM), for the others: at the highest dose activity change, negative = signal loss; call rule not given here
* marks the source's active call; other numbers are inactive results. The list is not random: actives were taken first. Their share in the collection is about 1.8%.

Screening Nc1ccc2c(O)cc(S(=O)(=O)O)cc2c1 returned TDP2 inh 22, CASP6 VEID inh 77*, LEDGF integ inh 40*, UHRF1 binding 21*, MBD2 inh 4, NSD2 HMT inh 80* and AlphaScreen art -21%.
Cc1noc(C)c1S(=O)(=O)N1CCN(S(=O)(=O)c2ccccc2C#N)CC1 was read as TDP2 inh 8, CASP6 VEID inh -1, LEDGF integ inh 1, UHRF1 binding 0, MBD2 inh 2, NSD2 HMT inh 107* and AlphaScreen art -1%.
`Fc1ccc(/C=N/NC(=S)Nc2cccnc2)cc1F` gave TDP2 inh -1, CASP6 VEID inh -6, LEDGF integ inh 4, UHRF1 binding -2, MBD2 inh 4 and NSD2 HMT inh -1.
`CCN(CC)CCNc1cc(C)nc2c1C(=O)C(=O)C=C2N1CCCCC1` gave TDP2 inh -5, CASP6 VEID inh -53, LEDGF integ inh -5, UHRF1 binding -8, MBD2 inh -13, NSD2 HMT inh 118* and AlphaScreen art 1%.
`COc1ccc(OCCCC(=O)OC(C)C(=O)Nc2ccc(NC(C)=O)cc2)cc1` (stereo not drawn) gave TDP2 inh 4, CASP6 VEID inh 1, LEDGF integ inh 1, UHRF1 binding -2, MBD2 inh 2 and NSD2 HMT inh -1.
`CC1C/C(=C\c2cccnc2)C(=O)/C(=C/c2cccnc2)C1` (stereo not drawn) gave TDP2 inh -1, LEDGF integ inh 6, UHRF1 binding -1, MBD2 inh -2, NSD2 HMT inh 58* and AlphaScreen art -8%.
For C[C@@H]1CN([C@@H](C)CO)C(=O)c2cc(NC(=O)CCN3CCOCC3)ccc2O[C@H]1CN(C)S(=O)(=O)c1ccc(Cl)cc1 the results were CASP6 VEID inh 1.
Cc1ccc(-c2ccc(CN3C(C)C(=O)N(Cc4cn(Cc5ccco5)nn4)CCS3(=O)=O)cc2)cc1 (stereo not drawn) was read as TDP2 inh 1, CASP6 VEID inh 6, LEDGF integ inh 1, UHRF1 binding -1 and MBD2 inh -1.
For S=C1NCN(Cc2ccco2)CN1CCc1ccccc1 the results were TDP2 inh 2, CASP6 VEID inh 0, LEDGF integ inh 1, UHRF1 binding -1, MBD2 inh -2, NSD2 HMT inh 53* and AlphaScreen art -3%.
`Cc1ccc(S(=O)(=O)N(C)C[C@@H]2Oc3ccc(NC(=O)Cn4cnnn4)cc3C(=O)N([C@@H](C)CO)C[C@@H]2C)cc1` gave CASP6 VEID inh -1.
For CC(=O)Nc1ccc2c(O)cc(S(=O)(=O)O)cc2c1 the results were TDP2 inh 5, CASP6 VEID inh 35, LEDGF integ inh 2, UHRF1 binding 2, MBD2 inh 1 and NSD2 HMT inh 10.
Screening CC(=O)Nc1ccc(S(=O)(=O)NCCSCc2c(Cl)cccc2Cl)cc1 returned TDP2 inh -10, LEDGF integ inh -2, UHRF1 binding 2, MBD2 inh 4, NSD2 HMT inh 123* and AlphaScreen art -4%.
`CCOc1ccc(-c2nnc(SCc3nc4ccccc4[nH]3)n2N)cc1` gave TDP2 inh 4, LEDGF integ inh -2, UHRF1 binding -4, MBD2 inh 3, NSD2 HMT inh 72* and AlphaScreen art -4%.
`O=C(NC1CCCCC1)N[C@@H]1CC[C@@H](CCNS(=O)(=O)c2ccccc2)O[C@@H]1CO` gave CASP6 VEID inh -23.
`Cc1ccc(S(=O)(=O)c2ccc(Cl)cc2)cc1S(=O)(=O)N1CCOCC1` gave TDP2 inh -5, LEDGF integ inh 3, UHRF1 binding 2, MBD2 inh -3, NSD2 HMT inh 116* and AlphaScreen art 1%.
`COC(=O)C1CCN(C2=C(NS(=O)(=O)c3ccc(Cl)cc3)C(=O)c3ccccc3C2=O)CC1` gave TDP2 inh 5, CASP6 VEID inh 9, LEDGF integ inh 5, UHRF1 binding -7, MBD2 inh -10, NSD2 HMT inh 62* and AlphaScreen art 7.8µM*.
COc1ccc(C(=O)NCc2nnc(SCC(=O)Nc3cc(C)cc(C)c3)o2)cc1OC was read as TDP2 inh -6, LEDGF integ inh 1, UHRF1 binding 1, MBD2 inh -2, NSD2 HMT inh 75* and AlphaScreen art -3%.
CN(C)C(=O)c1ccc(-c2ccc([C@@H]3[C@H](CO)N4CCCCN(Cc5ccncc5)C[C@@H]34)cc2)cc1 was read as CASP6 VEID inh 1.
For O=C(C[C@@H]1C=C[C@H](NC(=O)C2CC2)[C@H](CO)O1)NCCCN1CCOCC1 the results were CASP6 VEID inh 2.
`O=C(NC1CCCCC1)N1CC(=O)N2[C@H](CO)[C@@H](c3ccc(/C=C/c4ccccc4)cc3)[C@@H]2C1` gave CASP6 VEID inh 5.
Screening COc1ccc(NC(=O)Nc2ccc3c(c2)C(=O)N([C@@H](C)CO)C[C@H](C)[C@@H](CN(C)Cc2ccc(-c4ccccc4)cc2)O3)cc1 returned CASP6 VEID inh 1.
Screening COc1ccc(-n2nnnc2-c2cnc(N3CCCC3)nc2C(F)(F)F)cc1 returned TDP2 inh -4, LEDGF integ inh 2, UHRF1 binding -1, MBD2 inh -1, NSD2 HMT inh 52* and AlphaScreen art 2%.
For CCCCn1nnc(NC(=O)c2ccco2)n1 the results were TDP2 inh 8, LEDGF integ inh -3, UHRF1 binding 0, MBD2 inh -1, NSD2 HMT inh 123* and AlphaScreen art 3%.
For CSc1ccccc1NC(=O)CN(C)C(=O)COc1ncnc2ccccc12 the results were TDP2 inh 0, CASP6 VEID inh 0, LEDGF integ inh -2, UHRF1 binding 5, MBD2 inh 1, NSD2 HMT inh 56* and AlphaScreen art 1%.
For CCC(=O)Nc1nc2ccccc2n1CCN1CCOCC1 the results were TDP2 inh -7, LEDGF integ inh -5, UHRF1 binding 3, MBD2 inh -1 and NSD2 HMT inh -4.
For CCN(CC)CCCN(Cc1cc2cc(OC)ccc2[nH]c1=O)C(=O)Nc1ccc(F)cc1 the results were TDP2 inh -3, LEDGF integ inh -1, UHRF1 binding -3, MBD2 inh -5, NSD2 HMT inh 86* and AlphaScreen art -8%.
`CCCC#Cc1ccc([C@H]2[C@H](CO)N3C(=O)CN(C(=O)c4ccccc4)C[C@@H]23)cc1` gave CASP6 VEID inh 6.
NC(=O)C1CCN(C(=O)COc2ccc(S(=O)(=O)NC3CCCC3)cc2)CC1 was read as TDP2 inh 14, CASP6 VEID inh -1, LEDGF integ inh 2, UHRF1 binding -1, MBD2 inh -1 and NSD2 HMT inh -1.

From PubChem BioAssay
